Assay results published in ChEMBL document CHEMBL4368901 (J Med Chem, 2019).
pIC50: −log10 of the molar value. Activity calls are given as the source filed them. The rule behind the calls is not given here.

How the values were obtained:
[1] = Inhibition of GDH (unknown origin) using NADP+ and glutamate as substrate preincubated for 0.5 hrs followed by substrate addition and measured after 1 hr by EZMTT reagent-based UV-Vis absorbance assay; design: species or system Homo sapiens
A549 [2] = test: Antiproliferative activity against human A549 cells after 5 days by EZMTT reagent-based assay; assay type: functional, cell-based; conditions: A549, 120 h
A549 [3] = test: Antiproliferative activity against human A549 cells after 5 days by EZMTT reagent-based assay relative to control; assay type: functional
[4] = Solubility of compound; assay type: physicochemical
[5] = target: T1, Glutaminase kidney isoform, mitochondrial (Homo sapiens, UniProt O94925); test: Inhibition of human KGA preincubated for 15 to 30 mins followed by substrate addition and measured after 3 to 4 hrs by GDH-EZMTT reagent-based GDH coupled assay
T1 sequence (O94925 whole entry): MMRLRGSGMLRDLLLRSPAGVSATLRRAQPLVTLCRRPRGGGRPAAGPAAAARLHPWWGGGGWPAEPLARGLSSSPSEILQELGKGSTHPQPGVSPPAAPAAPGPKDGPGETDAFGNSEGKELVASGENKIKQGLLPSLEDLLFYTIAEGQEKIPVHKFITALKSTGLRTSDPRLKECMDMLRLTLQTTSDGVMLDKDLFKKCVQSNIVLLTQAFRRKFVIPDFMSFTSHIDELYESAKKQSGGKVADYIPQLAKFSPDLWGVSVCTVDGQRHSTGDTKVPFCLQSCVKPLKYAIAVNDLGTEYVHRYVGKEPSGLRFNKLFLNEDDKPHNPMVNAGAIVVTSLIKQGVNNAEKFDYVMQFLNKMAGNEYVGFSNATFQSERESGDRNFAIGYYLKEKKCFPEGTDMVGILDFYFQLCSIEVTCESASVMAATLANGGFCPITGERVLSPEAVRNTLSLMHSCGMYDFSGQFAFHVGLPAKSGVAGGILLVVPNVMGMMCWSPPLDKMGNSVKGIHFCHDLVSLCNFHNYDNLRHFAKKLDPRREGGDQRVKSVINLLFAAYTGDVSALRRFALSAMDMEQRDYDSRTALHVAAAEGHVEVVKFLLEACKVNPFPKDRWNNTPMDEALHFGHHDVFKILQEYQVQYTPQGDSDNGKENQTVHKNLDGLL

CAKI-1 [6] = test: Antiproliferative activity against human Caki1 cells after 5 days by EZMTT reagent-based assay relative to control; assay type: functional
HCT-116 [7] = test: Antiproliferative activity against human HCT116 cells after 5 days by EZMTT reagent-based assay relative to control; assay type: functional
[8] = Metabolic stability in mouse liver microsomes at 50 uM after 4 hrs in presence of NADPH by HPLC analysis; assay type: ADME, Microsome; conditions: read-out: Stability
Summary of the method: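 Compound was incubated with mouse liver microsomes for 4 h, with coumarin as the control. The remaining level was quantified by HPLC using UV absorbance at 254 nm.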

[9] = Metabolic stability in ICR mouse blood after 2 hrs by HPLC analysis; assay type: ADME, tissue-based
Summary of the method: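 Compound was incubated in blood for 2 h and its remaining concentration was quantified by HPLC.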

H22 [10] = test: Antitumor activity against mouse H22 cells transplanted in ICR mouse assessed as induction of foam-like histiocytic reaction at tumor region at 10 mg/kg, sc administered once daily for 10 consecutive days by hematoxylin and eosin staining-based assay; assay type: functional, organism-based
H22 [11] = test: Antiproliferative activity against mouse H22 cells after 5 days by EZMTT reagent-based assay; assay type: functional, cell-based; conditions: H22, 120 h
HCT-116 [12] = test: Antiproliferative activity against human HCT116 cells after 5 days by EZMTT reagent-based assay; assay type: functional, cell-based; conditions: HCT-116, 120 h
CAKI-1 [13] = test: Antiproliferative activity against human Caki1 cells after 5 days by EZMTT reagent-based assay; assay type: functional, cell-based; conditions: CAKI-1, 120 h
H22 [14] = test: Antitumor activity against mouse H22 cells transplanted in ICR mouse assessed as induction of inflammatory cell infiltration at tumor region at 10 mg/kg, sc administered once daily for 10 consecutive days by hematoxylin and eosin staining-based assay; assay type: functional, organism-based
H22 [15] = test: Antitumor activity against mouse H22 cells transplanted in ICR mouse assessed as reduction in tumor weight at 10 mg/kg, sc administered once daily for 10 consecutive days relative to control; assay type: functional; design: scale not given: the % may be the effect or the level left
Summary of the method: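 H22 liver cancer model in young SPF ICR mice, n=10 per group. Compound given subcutaneously once daily at 10 mg/kg, 10 injections; the control group received N.S. End-point tumour size and weight, body weight and survival were recorded. Treated groups were compared with control by unpaired t test.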

H22 [16] = test: Antitumor activity against mouse H22 cells transplanted in ICR mouse assessed as induction of tumor deterioration at 10 mg/kg, sc administered once daily for 10 consecutive days by hematoxylin and eosin staining-based assay; assay type: functional, organism-based
[17] = Drug level in tumor of mouse H22 cells transplanted ICR mouse at 10 mg/kg, sc administered once daily for 10 consecutive days by HPLC analysis; assay type: ADME, organism-based, Neoplasm; conditions: in vivo
Summary of the method: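 Compound accumulation was measured in end-point tumours from H22-bearing ICR mice after once-daily subcutaneous 10 mg/kg dosing, 10 injections. Tumour content was analysed by HPLC.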

H22 [18] = test: Antiproliferative activity against mouse H22 cells after 5 days by EZMTT reagent-based assay relative to control; assay type: functional
[19] = Retention time of compound in mouse liver microsomes at 50 uM by LC-MS/MS analysis; assay type: ADME, Microsome
H22 [20] = test: Antitumor activity against mouse H22 cells transplanted in ICR mouse assessed as induction of scattered deformed nuclei at tumor region at 10 mg/kg, sc administered once daily for 10 consecutive days by hematoxylin and eosin staining-based assay; assay type: functional, organism-based
H22 [21] = test: Antitumor activity against mouse H22 cells transplanted in ICR mouse assessed as induction of fibrous hyperplasia at tumor region at 10 mg/kg, sc administered once daily for 10 consecutive days by hematoxylin and eosin staining-based assay; assay type: functional, organism-based
[22] = Drug uptake in human Caki1 cells up to 2 uM after 24 hrs without gold nanoparticles by microspectrometric analysis based Raman spectra assay; assay type: ADME, cell-based; conditions: caki-1, 24 h
[23] = Drug uptake in human Caki1 cells after 24 hrs using gold nanoparticles by microspectrometric based Raman spectra assay; assay type: ADME, cell-based; conditions: caki-1, 24 h
Summary of the method: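 Compound was premixed 1:1 with nanogold particles, at up to 2 µM. Glutamine-dependent Caki-1 cells were treated for 3, 9, 16 and 24 h, then SERS spectra were collected. Signal at 1352 cm^-1 served as the compound marker for cellular concentration.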

A549 [24] = test: Induction of ROS generation in human A549 cells at 10 uM after 12 hrs by DCFH-DA staining-based fluorescence microscopic analysis; assay type: functional, cell-based
Summary of the method: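 A549 cells were seeded at 10000 per well and exposed to compound at 0, 3 or 10 µM for 12 h. ROSUP at 100 µg/ml served as the positive control, alongside untreated cells. ROS was then assessed.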

SMILES	pIC50 [1]	pIC50 (A549 [2])	Imax (A549 [3]) [%]	pIC50 [5]	other results
Nc1nnc(CCSCCc2nnc(NC(=O)Cc3ccccc3)s2)s1	< 4.89	< 4.89			
O=C(Cc1ccccc1)Nc1nnc(CCCCc2nnc(NC(=O)Cc3ccccc3)s2)s1	< 4.89	< 4.89	0		solubility [4]: Insoluble
COc1ccc(Nc2nnc(CCSCCc3nnc(Nc4ccc(OC)cc4)[se]3)[se]2)cc1	< 4.89	< 4.89	0	< 4.89	
O=C(Cc1ccccc1)Nc1nnc(CCSCCc2nnc(NC(=O)Cc3ccccc3)[se]2)[se]1	< 4.89	6.64	82		
c1ccc(CNc2nnc(CCSCCc3nnc(NCc4ccccc4)[se]3)[se]2)cc1	< 4.89	< 4.89	0	< 4.89	
COc1ccc2c(c1)c(CC(=O)Nc1nnc(CCCCc3ccc(NC(=O)Cc4cccc(OC(F)(F)F)c4)nn3)[se]1)cn2C	< 4.89	8.00	90	8.00	Imax (CAKI-1 [6]): 90%; Imax (HCT-116 [7]): 92%; remaining at 4 h, 50 µM [8]: 30%; Stability [9]: Stable; Activity (H22 [10]): Active; pIC50 (H22 [11]): 5.39; pIC50 (HCT-116 [12]): 7.70; pIC50 (CAKI-1 [13]): 7.70; Activity (H22 [14]): Active; Activity (H22 [15]): 40%; Activity (H22 [16]): Active; Drug uptake [17]: Active; Imax (H22 [18]): 70%; Retention_time [19]: 10.7 min; Activity (H22 [20]): Active; Activity (H22 [21]): Active
O=C(Nc1nnc(CCSCCc2nnc(NC(=O)C34CC5CC(CC(C5)C3)C4)[se]2)[se]1)C12CC3CC(CC(C3)C1)C2	< 4.89	< 4.89	0	5.77	
O=c1c2ccccc2[se]n1CCCCCCn1[se]c2ccccc2c1=O					Imax (CAKI-1 [6]): 100%; Imax (HCT-116 [7]): 100%; pIC50 (H22 [11]): 6.08; pIC50 (HCT-116 [12]): 5.66; pIC50 (CAKI-1 [13]): 5.89; Imax (H22 [18]): 100%
Cn1cc(CC(=O)Nc2nnc(CCSCCc3nnc(NC(=O)Cc4cn(C)c5ccccc45)s3)s2)c2ccccc21	< 4.89	5.54	80		Imax (CAKI-1 [6]): 85%; Imax (HCT-116 [7]): 93%; pIC50 (H22 [11]): < 5.00; pIC50 (HCT-116 [12]): 5.66; pIC50 (CAKI-1 [13]): 5.41; Drug uptake [22]: Not Active; Drug uptake [23]: Dose-dependent effect; Imax (H22 [18]): 42%
Cn1ccc(CC(=O)Nc2nnc(CCSCCc3nnc(N)[se]3)[se]2)c1	< 4.89	< 4.89		5.68	
O=C(Cc1ccccc1)Nc1nnc(CCSCCc2nnc(NC(=O)Cc3ccccc3)s2)s1	< 4.89	6.38	72		Imax (CAKI-1 [6]): 73%; Imax (HCT-116 [7]): 69%; pIC50 (HCT-116 [12]): 6.27; pIC50 (CAKI-1 [13]): 5.94; Imax (H22 [18]): 29%
Cn1cc(CC(=O)Nc2nnc(CCSCCc3nnc(NC(=O)Cc4cn(C)c5ccccc45)[se]3)[se]2)c2ccccc21	< 4.89	6.96	81		Imax (CAKI-1 [6]): 87%; Imax (HCT-116 [7]): 94%; pIC50 (H22 [11]): 5.86; pIC50 (HCT-116 [12]): 6.49; pIC50 (CAKI-1 [13]): 6.40; Drug uptake [22]: Not Active; Drug uptake [23]: Dose-dependent effect; Imax (H22 [18]): 71%
Cn1ccc(CC(=O)Nc2nnc(CCSCCc3nnc(N)s3)s2)c1	< 4.89	< 4.89		5.29	
Cn1cc(CC(=O)Nc2nnc(CCSCCc3nnc(N)s3)s2)c2ccccc21	< 4.89	< 4.89		5.85	
Nc1nnc(CCCCc2nnc(NC(=O)Cc3ccccc3)s2)s1	< 4.89	< 4.89	0	< 4.89	
Cn1cc(CC(=O)Nc2nnc(CCSCCc3nnc(N)[se]3)[se]2)c2ccccc21	< 4.89	< 4.89		5.96	Drug uptake [22]: Not Active; Drug uptake [23]: Dose-dependent effect
Cn1cc(CC(=O)Nc2nnc(CCCCc3ccc(NC(=O)Cc4cccc(OC(F)(F)F)c4)nn3)[se]2)c2ccccc21	< 4.89	7.77	80		Imax (CAKI-1 [6]): 90%; Imax (HCT-116 [7]): 92%; pIC50 (H22 [11]): < 5.00; pIC50 (HCT-116 [12]): 8.05; pIC50 (CAKI-1 [13]): 7.85; Imax (H22 [18]): 10%
c1ccc(CCNc2nnc(CCSCCc3nnc(NCCc4ccccc4)[se]3)[se]2)cc1	< 4.89	< 4.89	0	< 4.89	
O=c1ccc2ccccc2o1 [COUMARIN]					remaining at 4 h, 50 µM [8]: 14%
Nc1nnc(CCSCCc2nnc(NC(=O)C34CC5CC(CC(C5)C3)C4)[se]2)[se]1	< 4.89	< 4.89	0	5.10	
Cn1ccc(CC(=O)Nc2nnc(CCSCCc3nnc(NC(=O)Cc4ccn(C)c4)[se]3)[se]2)c1	< 4.89	6.00	82		
O=C(Cc1cccc(OC(F)(F)F)c1)Nc1ccc(CCCCc2nnc(NC(=O)Cn3cc(F)c(=O)[nH]c3=O)[se]2)nn1	< 4.89	6.34	91	7.70	Activity (A549 [24]): Active
Nc1nnc(CCSCCc2nnc(NC(=O)CC34CC5CC(CC(C5)C3)C4)[se]2)[se]1	< 4.89	5.30	60	6.52	
Nc1nnc(CCSCCc2nnc(NC(=O)Cc3ccccc3)[se]2)[se]1	< 4.89	< 4.89		5.55	
Cn1ccc(CC(=O)Nc2nnc(CCSCCc3nnc(NC(=O)Cc4ccn(C)c4)s3)s2)c1	< 4.89	5.66	80		
